For 37 variants, yeast fitness results are on record in the RNAGym collection of RNA variant scans (doi:10.1126/science.aae0568).

This sample holds only a part of the variants without activity.

First the molecules themselves.
B1: tRNA (parent)
chain: GUUCCGUUGGCGUAAUGGUAACGCGUCUCCCUCCUAAGGAGAAGACUGCGGGUUCGAGUCCCGUACGGAACG

In the data set the parent is B1. In words: yeast fitness relative to wild type (ratio to wild type); higher = fitter; tRNA-Arg(CCU), competitive growth, 37 C, YPD. In a few lines: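 Amplicons of the tRNA-Arg(CCU) gene were sequenced, 100-nucleotide paired-end, from the start population and from each end population of a pooled yeast competition. The competition, in six parallel replicates, lasted 24 hours in YPD at 37°C. Fitness relative to wild type was calculated from changes in genotype frequencies. Genotypes had to have ≥ 100 starting reads, and estimates < 0.5 were set to 0.5.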
As to GUUCAGUUGGCGUAAUGGUGACGCGUCUCCCUCCUAAGGAGAAGACUGAGGGUUCGAGUCCCGUACGGAACG [C5A A20G C49A], the yeast fitness is 0.568.
GUUUCGUUGGCGUAAUGGUAACGCGUCUCCCUCCUAAGGAGAAGACUGCGGGUUCGAGCCACGUACGGAACG [C4U U59C C61A]: the yeast fitness was not above 0.5.
As for GUUCAGUUGGCGUUAUGGUAACGCGUCUCCCUCCUAAGGAGAAGACUGCGGGUUCGAGUCCCGUACGGAACG [C5A A14U], the yeast fitness amounted to 0.654.
In the case of GUUCAGUUGGCGUGAUGGUAACGCGUCUCCCUCCUAAGGAGAAGACUGCGGGUUCGAGUCCCGUACGGAACG [C5A A14G] it was 0.912; in that of GUUCAGUUGGCGUGAUGGUAACGCGACUCCCUCCUAUGGAAAAGACUGCGGGUUCGAGUCCUGUACGGAACG [C5A A14G U26A A37U G41A C62U], not above 0.5.
The figure for GUUUCGUUGGCGUAAUGGUAACGCGACUCCCUCCUAAGGAGAAGACUGCGGCUUCGAGUCCCGUACGGAACG [C4U U26A G52C] is 0.569.
Take GUUCAGUUGGCGUAUUGGCAACGCGUCUCCGUCCUAAGAAGAAGACUGCGGGUUCGAAUCCCGUACAGAACG [C5A A15U U19C C31G G39A G58A G67A]: the yeast fitness was not above 0.5.
On to GUUCAGUUGGCGUAGUGGUAACGCGUCUCCUUCCUAAGGAGAAGACUGCGGGUUCGAGUCCCGUACGGAACG [C5A A15G C31U], for which the yeast fitness worked out at 0.657.
On to GUUCAGUUGGCGUGAUGGUAACGAGUCUCCCUCCUAAGGAGAAGACUGCGGGUUCGAGUCCCGUAGGGAACG [C5A A14G C24A C66G], for which the yeast fitness is not above 0.5.
As for GUUCAGUUGGCGUGAUGGUAACGCGUCUCCUUCCUAAGGAGAAGACUGCGGGUUCGAGUCCCGUACGGAACG [C5A A14G C31U], the yeast fitness was found to be 0.721.
For GUUUCGUUGGCGUAAUGGUAACGCGUCGCCCUCCUAAGGAGAAGACUGCGGGUUCGAGUCUUGUACGGAACG [C4U U28G C61U C62U], the yeast fitness was not above 0.5.
On to GUUUCGUUGGCGUAAUGGUAACGCGUCUCCCUCCAAAGGAGAACACUGCGGGUUCGAGUCCCGUAUUGAGCG [C4U U35A G44C C66U G67U A70G], for which the yeast fitness was not above 0.5.
For the variant GUUUCGUUGGCGUAAUGGUAACGCGUCUCCCUCCGAAGGAGAAGUCUGCGGGUUCGAGUCCCGUACGGAACG [C4U U35G A45U], the yeast fitness amounted to 0.583.
The figure for GUUCAGUUGGCGUAAUGGUGACGCGUCUCCCGCCUAAGGAGACGUCUGCGGGUUCGAGUCCCGUACGGAACG [C5A A20G U32G A43C A45U] is not above 0.5; for GUUUCGUUGGCGUAAUGGUAACGCGCCUCCAUCCUAAGGAGAAGACUGGGGGUUCGAGUCCCCUACGGUACG [C4U U26C C31A C49G G63C A69U] it is not above 0.5; for GUUUCGUUGGCGUAAUGGUAACGCGCCUCCCUCCUAAGGAGAAAACUGCGGGUUCGAGUCCCGUACGGAACG [C4U U26C G44A] it is 0.569.
With GUUCAGUUGGCGUCAUGGUAACGCGUCUCCCUCCUAAGGAGACGACUGCGGGUUCGAGUCCCGUACGGAACG [C5A A14C A43C], the yeast fitness was not above 0.5.
Consider GUUUCGUUGGCGUAAUGGUAACGCGUCUCCCUCCGAAGGAGAAGACUGCGGGUUCGAGUCCCGUGCGGAACG [C4U U35G A65G], for which the yeast fitness was 0.607.
In the case of GUUCAGUUGGCGUGAUGGUUACGCGUCUCCCUCCUACGGAGAAGACUGAGGGUUCGAGUCCCGUACGGAACG [C5A A14G A20U A37C C49A], the yeast fitness is not above 0.5.
For GUUCAGUUGGCGUAUUGGUAACGCGUCUCCGUCCUAAGAAGAAGACUGCGGGUUCGAAUCCCGUACAGAACG [C5A A15U C31G G39A G58A G67A], the yeast fitness turned out to be 0.558.
Turning to GUUUCGUUGGCGUAAUGGUAACGCGUCUCCCACCUAAGGACACGACUGCGGGUUCGAGUCCCGUACGGAACG [C4U U32A G41C A43C], the yeast fitness was not above 0.5.
The figure for GUUCAGUUGGCGUAGUGCUAACGCGUCUACCUCCUAAGGAGAAGACUGCGGGUACGAGUCCCGUACGGAACG [C5A A15G G18C C29A U54A] is not above 0.5; for GUUCAGUUGGCGUAAUGGUCAAGCGUCUCCCUCCUCAGGAGAAGACUGCGGGUUCGAGUCCCGUACGGCACG [C5A A20C C22A A36C A69C] it is not above 0.5.
Regarding GUUUCGUUGGCGUAAUGGUAACGCGUCCCCCUCCUCAGGAGAAGACUGCGAGUUCGAGUCCCGUAAGGAACG [C4U U28C A36C G51A C66A], the yeast fitness was not above 0.5.
With GUUCAGUUGGCGUAGUGGUAACGCAUCUCCCUCCUAAGGAGAAGACUGCGGGUUCGAGUCCCGUACGGAACG [C5A A15G G25A], the yeast fitness came to 0.583.
Take GUUCAGUUGGCGUAAUGGUGACGCGUCUCCCUCCUAAGGGGAAGACUGUGGGUUCGAGUCCCGUACGGAACG [C5A A20G A40G C49U]: the yeast fitness was not above 0.5.
As for GUUCAGUUGGCGUGAUGGUAACGAGUCUCCCCCCUAAGGAGAAGACUGCGGGUUCGAGUCCCGUACGGAACG [C5A A14G C24A U32C], the yeast fitness was not above 0.5.
Take GUUCAGUUGGCGUGGUGGUAAGGCGUCUCCCUCCUAUGGAGAAGACUGCGGGUUCGAGUCCCGUACGGAACG [C5A A14G A15G C22G A37U]: the yeast fitness is not above 0.5.
For GUUUCGUUGGCGUAAUGGUAACGCGUCUCCCUCCUAAGGAGAAGACUGCGGGUUCGAGGCCCGUACGGAACG [C4U U59G], the yeast fitness amounted to 0.909.
Take GUUUCGUUGGCGUAAUGGUAACGCGUCUCCCUCCUAAGGAGAAGACUGCGGGUUCGAGACCCGUACGGAACG [C4U U59A]: the yeast fitness is 0.999.
Turning to GUUUCGUUGGCGUAAUGGUAACGCGUCUCCCUCCUAAGGAGAAGACUGCGGGUUCGAGUCCCGAACGGAACG [C4U U64A], the yeast fitness is 0.852.
As to GUUUCGUUGGCGUAAUGGUAACGCGUCUCCCUCCUAAGGAGAAGACUGCGGGUUCGAGUCCCGGACGGAACG [C4U U64G], the yeast fitness was 1.09.
Turning to GUUCAGUUGGCGUAAUGGUCAAGUGUCUCCUUCCUAAGGAGAAGACUGCGGGUUCGAGUCCCGUACAGAACG [C5A A20C C22A C24U C31U G67A], the yeast fitness was not above 0.5.
In the case of GUUCAGUUGGCGUUAUGGUAACGCGUUUCCCUCCUAAGGAGAAGACUGGGGGUUCGAGUCCCGUACGGAACG [C5A A14U C27U C49G], the yeast fitness is not above 0.5.
For GUUCAGUUGGCGUAUUGGUAACGCGUCUCCCUCCUAAGGAGAAGACUGCGGGUUCGAGUCCCGUACGGCACG [C5A A15U A69C], the yeast fitness was not above 0.5.
Regarding GUUCAGUUGGCGUAGUGGUAACGCGUCUCCCUCCUGAGGAGAAGACUGCGGGUUCGAGUCCCGUACGGAACG [C5A A15G A36G], the yeast fitness was not above 0.5.
For the variant GUUUCGUUGGCGUAAUGGUAACGCGUCCCCCUCCUCAGGAGAAGACUGCGGGUUCGAGUCCCGUACGGAACG [C4U U28C A36C], the yeast fitness was not above 0.5.
